Measurements from article PMC9166452 (International Journal of Nanomedicine, 2022).
“Also recorded” adds a separate entry of the source. Counter-ions that a name gives are not always drawn.

Experiments:
[1] = oral, cited from earlier work
In vivo toxicity [2] = assay: In vivo toxicity; set-up: species or system BALB/c nude mice; settings: after tumor resection surgery, oral
Procedure, shortened: (§1)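 MDA-MB-231 cells (1×10^6/mouse) were injected into the second right mammary gland of nude mice. Caliper volume was V = (a×b2)/2. At 80–100 mm3, tumors were resected under isoflurane, leaving 5–10% residual. Twenty mice were split into four arms (surgery plus PBS, blank TPGS micelles, free or micelle-loaded test compound), dosed orally at equal volume every two days on days 0–14. Tumor size and body weight were followed every two days to day 17. Organs, including jejunum and lungs, and tumors were then taken for histology.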

In vivo toxicity [3] = assay: In vivo toxicity; set-up: species or system BALB/c nude mice; settings: 0.25 mg/kg oral
Procedure, shortened: (§2)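 Female BALB/c nude mice (4 weeks old) received MDA-MB-231 cells (1×10^6/mouse) subcutaneously in the right thigh. At 50–100 mm3 they were randomised to PBS, free or micelle-loaded test compound, given 0.25 mg/kg by oral gavage every two days on days 0–14. Tumor size and body weight were taken every two days to day 17, then organs and tumors went to pathology/TUNEL. TIR was derived from mean tumor size, dosed vs control.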

[4] = system: subcutaneous xenografts of MDA-MB-231 cells; assay: Oral treatment of subcutaneous TNBC xenografts in nude mice; assay type: in vivo, BALB/c nude mice
Procedure, shortened: as §2

[5] = mice, oral administration; cited from earlier work
Caco-2 cell monolayers = assay: Bidirectional transport across Caco-2 cell monolayers; assay type: in vitro ADME; settings: AP→BL, 4°C
Procedure, shortened: (§3)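 Monolayers of Caco-2 cells were grown on 0.4-μm polycarbonate Transwell inserts (2×10^5 cells/well) and used only after passing a TEER check. Free or TPGS-micelle test compound (2 μg/mL) was added apically or basolaterally and incubated 4 h at 37°C. Receiver fluid was assayed by HPLC. Verapamil was co-incubated 4 h. AP→BL transport was also run at 4°C. Papp = (dQ/dt)/(A·C0); ER = Papp(BL→AP)/Papp(AP→BL).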

P-glycoprotein (P-gp) = assay: as above; assay type: in vitro ADME; settings: human, Caco-2, with verapamil 100 µM
Procedure, shortened: as §3

[6] = as above; assay type: in vitro ADME; settings: human, Caco-2
Procedure, shortened: as §3

[7] = system: orthotopic TNBC (MDA-MB-231 cells); assay: Oral treatment combined with surgery on orthotopic TNBC in nude mice; assay type: in vivo, BALB/c nude mice; settings: after tumor resection surgery
Procedure, shortened: as §1

[8] = In vitro release in simulated gastrointestinal fluids; assay type: physicochemical
[9] = patients with advanced solid tumors

In the case of `O=C(CC1NCCCC1O)Cn1cnc2cc(Br)c(Cl)cc2c1=O` (stereo not shown) [HF, Halofuginone hydrobromide], the “"acute" maximum tolerated dose (MTD)” value [1, 9] is given as 3.5 mg/day, the “dose-limiting toxicities (DLT)” value [1, 9] is given as “nausea, vomiting, and fatigue” and the “dose recommended for chronic administration in Phase II clinical studies” value [1] is given as 0.5 mg/day. For the same compound, the body weight change (In vivo toxicity [2]) was “caused the loss of body weight; also recorded: significant loss of body weight”, the “histology of jejunum (H&E)” value (In vivo toxicity [2]) was “jejunum bleeding; also recorded: jejunum congestion was found” and the “histology of jejunum / bleeding (H&E)” value (In vivo toxicity [3]) was “jejunum hemorrhage”. The body weight change (In vivo toxicity [3]; every two days on days 0–14) was “caused the loss of body weight”, the “tumor inhibition rate (TIR)” value ([4]; 0.25 mg/kg HF, oral gavage, every two days on days 0–14) was 47.55% ± 1.32 and the “tumor size vs untreated mice” value ([4]; 0.25 mg/kg oral, 12 days after oral administration) was “significant reduction in tumor size”. For the same compound, the “tumor necrosis (H&E staining)” value ([4]; 0.25 mg/kg oral, tumor sections) was “larger necrotic area than those from the PBS group”, the “expression of Bcl-2, Bax and Caspase-3 in tumor (immunohistochemistry)” value ([4]; 0.25 mg/kg oral, tumor tissues) was “markedly upregulated the expression of Bax and Caspase-3, and downregulated the expression of Bcl-2” and the “detection in plasma and red blood cells” value [5] was “not detected in plasma and red blood cells”. The “persistence in kidneys, liver and lungs” value [5] was “up to 48 hours”, the “Papp at 4°C compared with 37°C” value (Caco-2 cell monolayers) was “lower than those at 37 °C” and the Papp A→B at 4 h, 2 μg/mL (P-glycoprotein (P-gp)) was 6.25 ± 0.75 ×10⁻⁶ cm/s. For the same compound, the Papp B→A at 4 h, 2 μg/mL (P-glycoprotein (P-gp)) was 5.9 ± 0.1 ×10⁻⁶ cm/s, the efflux ratio at 4 h, 2 μg/mL (P-glycoprotein (P-gp)) was 0.94 and the Papp A→B at 4 h, 2 μg/mL [6] was 4.73 ± 0.28 ×10⁻⁶ cm/s. The Papp B→A at 4 h, 2 μg/mL [6] was 8.72 ± 0.16 ×10⁻⁶ cm/s, the efflux ratio at 4 h, 2 μg/mL [6] was 1.84 and the “expression of Bcl-2, Bax and Caspase-3 in tumor (immunohistochemistry)” value [7] was “regulated by HF and HTPM treatment”. The “lung metastasis (H&E, visual inspection)” value [7] was “normal histological features without any tumors”, the “tumor growth vs PBS- and FTPM-treated groups” value [7] was “significant delay in tumor growth” and the “tumor necrosis (H&E staining)” value [7] was “larger necrotic area than those from the PBS- and FTPM-treated groups”. The “tumor inhibition rate (TIR)” value ([7]; every two days on days 0–14) was 43.57% ± 1.15, the “cumulative release percentage (CRP) of HF” value ([8]; simulated gastric fluids, from 0 to 8 hours) was 53.25% and the “cumulative release percentage (CRP) of HF” value ([8]; simulated gastric fluids, from 8 to 12 hours) was 19.6%. For the same compound, the “cumulative release percentage (CRP) of HF” value ([8]; simulated gastric fluids, within 24 hours) was 80.03%, the “cumulative release percentage (CRP) of HF” value ([8]; simulated intestinal fluids, from 0 to 8 hours) was 54.39% and the “cumulative release percentage (CRP) of HF” value ([8]; simulated intestinal fluids, from 8 to 12 hours) was 18.17%. For the same compound, the “cumulative release percentage (CRP) of HF” value ([8]; simulated intestinal fluids, within 24 hours) was 82.61%.
